Legend:
[1] = Fraction unbound in Wistar Hannover rat plasma at 1 mg/kg, sc measured at 0.5 to 4 hrs post dose by LC-MS/MS analysis; format: ADME, organism-based
[2] = target: Voltage-dependent N-type calcium channel subunit alpha-1B (Rattus norvegicus) (UniProt Q02294); assay: Displacement of [125I]omega -conotoxin GVIA from rat brain N-type Calcium channel at 10 uM after 30 mins by scintillation counting analysis relative to control
[3] = target: Mu-type opioid receptor (Homo sapiens) (UniProt P35372); assay: Inhibition of human mu opioid receptor at 10 uM relative to control
[4] = target: Substance-P receptor (Homo sapiens) (UniProt P25103); assay: Inhibition of human NK1 receptor at 10 uM relative to control
[5] = target: Histamine H1 receptor (Homo sapiens) (UniProt P35367); assay: Inhibition of human histamine H1 receptor at 10 uM relative to control
[6] = Ratio of drug uptake in cerebrospinal fluid to fraction unbound in plasma in Wistar Hannover rat at 1 mg/kg, sc measured at 0.5 hrs post dose by LC-MS/MS analysis; format: ADME, organism-based, CSF/Plasma; conditions: in vivo
[7] = target: 3',5'-cyclic-AMP phosphodiesterase 4D (Homo sapiens, UniProt Q08499); assay: Inhibition of full length recombinant human PDE4D3 using 3',5'-[3H]cAMP as substrate after 30 mins by scintillation proximity assay
How it was run: (§1)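 Enzymes were human except PDE6A, which was bovine. Each was assayed with cAMP or cGMP substrate, as appropriate to the enzyme, at concentrations below 1/3 of Km. IC50 values are mean ± SEM from n = 3 or more.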

[8] = target: Melanocortin receptor 3 (Homo sapiens) (UniProt P41968); assay: Inhibition of human Melanocortin 3 receptor at 10 uM relative to control
[9] = target: Angiotensin-converting enzyme (Homo sapiens) (UniProt P12821); assay: Inhibition of human angiotensin converting enzyme at 10 uM relative to control
Homo sapiens [10] = organism: Homo sapiens; assay: Selectivity ratio of IC50 for full length recombinant human PDE2A1 to IC50 for full length recombinant human PDE1A
How it was run: (§2)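 IC50s were measured against recombinant PDEs, all human except PDE6A (bovine). Each enzyme was given its appropriate cAMP or cGMP substrate at below 1/3 of its Km. IC50s are the mean of n = 3 or more. The selectivity ratio is the IC50 for the other PDE divided by the IC50 for PDE1B1 or PDE1A.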

[11] = target: Mitogen-activated protein kinase 14 (Homo sapiens) (UniProt Q16539); assay: Inhibition of recombinant human p38 alpha using Ulight-CFFKNIVTPRTPPPSQGK-amide as substrate at 10 uM after 30 mins in presence of ATP by LANCE method relative to control
[12] = Drug uptake in Wistar Hannover rat cerebrospinal fluid at 1 mg/kg, sc measured at 2 hrs post dose by LC-MS/MS analysis; format: ADME, organism-based; conditions: read-out: Drug uptake
How it was run: (§3)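 Rats were dosed subcutaneously at 1 mg/kg. CSF, plasma and brain were sampled at 0.5, 1, 2 and 4 h post dose and analysed for drug concentration. Values are means at each time point.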

[13] = target: High affinity cGMP-specific 3',5'-cyclic phosphodiesterase 9A (Homo sapiens, UniProt O76083); assay: Inhibition of full length recombinant human PDE9A1 using 3',5'-[3H]cGMP as substrate after 30 mins by scintillation proximity assay; how it was run: as §1
Homo sapiens [14] = organism: Homo sapiens; assay: Selectivity ratio of IC50 for full length recombinant human PDE11A4 to IC50 for full length recombinant human PDE1B1; how it was run: as §2
[15] = Drug uptake in Wistar Hannover rat cerebrospinal fluid at 1 mg/kg, sc measured at 0.5 hrs post dose by LC-MS/MS analysis; format: ADME, organism-based; conditions: read-out: Drug uptake; how it was run: as §3
[16] = target: 5-hydroxytryptamine receptor 3A (Homo sapiens) (UniProt P46098); assay: Inhibition of human 5-HT3 receptor at 10 uM relative to control
Homo sapiens [17] = organism: Homo sapiens; assay: Selectivity ratio of IC50 for full length recombinant human PDE7B to IC50 for full length recombinant human PDE1A; how it was run: as §2
[18] = target: Type-1 angiotensin II receptor (Homo sapiens) (UniProt P30556); assay: Inhibition of human angiotensin 1 receptor at 10 uM relative to control
Homo sapiens [19] = organism: Homo sapiens; assay: Selectivity ratio of IC50 for full length recombinant human PDE5A1 to IC50 for full length recombinant human PDE1B1; how it was run: as §2
[20] = Fraction unbound in Wistar Hannover rat brain at 1 mg/kg, sc measured at 2 hrs post dose by LC-MS/MS analysis; format: ADME, organism-based; conditions: in vivo
[21] = target: Histamine H3 receptor (Homo sapiens) (UniProt Q9Y5N1); assay: Inhibition of human histamine H3 receptor at 10 uM relative to control
[22] = target: Endothelin-1 receptor (Homo sapiens) (UniProt P25101); assay: Inhibition of endothelin A receptor (unknown origin) at 10 uM relative to control
[23] = Ratio of fraction unbound in Wistar Hannover rat brain to plasma at 1 mg/kg, sc measured at 0.5 hrs post dose by LC-MS/MS analysis; format: ADME, organism-based; conditions: in vivo
[24] = target: cAMP and cAMP-inhibited cGMP 3',5'-cyclic phosphodiesterase 10A (Homo sapiens, UniProt Q9Y233); assay: Inhibition of full length recombinant human PDE10A1 using 3',5'-[3H]cAMP as substrate after 30 mins by scintillation proximity assay; how it was run: as §1
[25] = Drug uptake in Wistar Hannover rat cerebrospinal fluid at 1 mg/kg, sc measured at 1 hr post dose by LC-MS/MS analysis; format: ADME, organism-based; conditions: read-out: Drug uptake; how it was run: as §3
[26] = target: Adenosine A2 receptor (Homo sapiens) (UniProt P29275+P29274); assay: Inhibition of human adenosine A2 receptor at 10 uM relative to control; format: protein assay
[27] = target: Prostaglandin G/H synthase 2 (Homo sapiens) (UniProt P35354); assay: Inhibition of recombinant human cyclooxygenase 2 using arachidonic acid/ADHP as substrate at 10 uM after 5 mins by Fluorimetric method relative to control
Homo sapiens [28] = organism: Homo sapiens; assay: Selectivity ratio of IC50 for full length recombinant human PDE4D3 to IC50 for full length recombinant human PDE1B1; how it was run: as §2
MAO-A = MAO-A (Homo sapiens, UniProt P21397); assay: Inhibition of human MAO-A at 10 uM relative to control
Homo sapiens [29] = organism: Homo sapiens; assay: Selectivity ratio of IC50 for full length recombinant human PDE1A to IC50 for full length recombinant human PDE1B1; how it was run: as §2
BCRP (ABCG2) = BCRP (ABCG2) (Homo sapiens, UniProt Q9UNQ0); assay: Substrate activity at BCRP (unknown origin) assessed as efflux ratio; conditions: not told
Homo sapiens [30] = organism: Homo sapiens; assay: Inhibition of human calcium modulated kinase 2 at 10 uM relative to control
Rattus norvegicus = organism: Rattus norvegicus; assay: Displacement of [3H]CGP 39653 from rat brain Glutamate receptor ionotropic, NMDA at 10 uM after 60 mins by scintillation counting analysis relative to control
Homo sapiens [31] = organism: Homo sapiens; assay: Selectivity ratio of IC50 for full length recombinant human PDE4D3 to IC50 for full length recombinant human PDE1A; how it was run: as §2
[32] = target: Motilin receptor (Homo sapiens) (UniProt O43193); assay: Inhibition of human Motilin receptor at 10 uM relative to control
[33] = target: Muscarinic acetylcholine receptor M2 (Homo sapiens) (UniProt P08172); assay: Inhibition of human muscarinic M2 receptor at 10 uM relative to control
Sequence of Muscarinic acetylcholine receptor M2 (Homo sapiens) (P08172 whole entry): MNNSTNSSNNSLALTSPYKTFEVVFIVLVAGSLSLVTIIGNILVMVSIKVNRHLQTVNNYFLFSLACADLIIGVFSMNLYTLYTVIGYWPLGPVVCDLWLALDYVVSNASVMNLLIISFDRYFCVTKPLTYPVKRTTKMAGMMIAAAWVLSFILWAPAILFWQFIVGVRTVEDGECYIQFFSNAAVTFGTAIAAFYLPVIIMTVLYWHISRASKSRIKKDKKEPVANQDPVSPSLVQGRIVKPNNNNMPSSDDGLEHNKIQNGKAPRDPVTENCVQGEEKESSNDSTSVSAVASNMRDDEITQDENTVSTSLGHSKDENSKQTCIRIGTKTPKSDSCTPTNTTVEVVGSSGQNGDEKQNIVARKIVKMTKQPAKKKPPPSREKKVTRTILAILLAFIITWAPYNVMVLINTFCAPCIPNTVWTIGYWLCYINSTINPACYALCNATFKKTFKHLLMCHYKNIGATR

Sequence of Type-1 angiotensin II receptor (Homo sapiens) (P30556 whole entry): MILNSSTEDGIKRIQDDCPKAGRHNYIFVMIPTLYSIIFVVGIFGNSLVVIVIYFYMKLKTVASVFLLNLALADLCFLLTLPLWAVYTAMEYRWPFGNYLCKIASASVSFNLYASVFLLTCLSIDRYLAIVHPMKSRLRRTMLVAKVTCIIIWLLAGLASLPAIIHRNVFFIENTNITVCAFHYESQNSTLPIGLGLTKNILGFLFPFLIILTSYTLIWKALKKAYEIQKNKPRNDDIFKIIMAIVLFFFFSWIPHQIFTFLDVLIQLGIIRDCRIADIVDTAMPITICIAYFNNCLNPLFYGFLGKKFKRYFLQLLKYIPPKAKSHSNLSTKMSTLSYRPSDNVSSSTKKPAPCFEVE
Sequence of Histamine H1 receptor (Homo sapiens) (P35367 whole entry): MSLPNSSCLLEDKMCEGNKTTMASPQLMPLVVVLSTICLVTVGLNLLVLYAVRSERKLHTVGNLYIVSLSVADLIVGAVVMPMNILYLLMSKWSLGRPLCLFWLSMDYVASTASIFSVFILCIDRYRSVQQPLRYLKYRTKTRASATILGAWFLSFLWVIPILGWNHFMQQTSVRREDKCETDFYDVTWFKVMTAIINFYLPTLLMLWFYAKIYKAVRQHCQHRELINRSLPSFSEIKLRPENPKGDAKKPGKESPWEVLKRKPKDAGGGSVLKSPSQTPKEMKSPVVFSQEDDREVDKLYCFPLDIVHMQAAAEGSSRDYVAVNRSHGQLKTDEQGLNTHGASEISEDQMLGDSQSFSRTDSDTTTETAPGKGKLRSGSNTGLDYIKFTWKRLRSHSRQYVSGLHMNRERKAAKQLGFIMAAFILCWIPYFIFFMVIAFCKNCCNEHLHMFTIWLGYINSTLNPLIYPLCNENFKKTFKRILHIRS
Sequence of Mu-type opioid receptor (Homo sapiens) (P35372 whole entry): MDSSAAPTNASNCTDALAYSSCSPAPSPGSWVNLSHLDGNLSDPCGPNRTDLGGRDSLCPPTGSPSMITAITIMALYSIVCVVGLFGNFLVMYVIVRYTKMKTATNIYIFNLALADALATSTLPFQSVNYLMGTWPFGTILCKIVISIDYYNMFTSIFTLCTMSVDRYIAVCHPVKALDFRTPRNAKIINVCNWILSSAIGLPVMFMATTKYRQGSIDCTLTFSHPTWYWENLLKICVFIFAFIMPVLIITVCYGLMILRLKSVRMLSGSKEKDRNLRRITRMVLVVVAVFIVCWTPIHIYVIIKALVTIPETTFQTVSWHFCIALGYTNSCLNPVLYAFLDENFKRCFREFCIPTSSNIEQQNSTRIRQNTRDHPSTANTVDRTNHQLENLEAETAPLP
Sequence of Melanocortin receptor 3 (Homo sapiens) (P41968 whole entry): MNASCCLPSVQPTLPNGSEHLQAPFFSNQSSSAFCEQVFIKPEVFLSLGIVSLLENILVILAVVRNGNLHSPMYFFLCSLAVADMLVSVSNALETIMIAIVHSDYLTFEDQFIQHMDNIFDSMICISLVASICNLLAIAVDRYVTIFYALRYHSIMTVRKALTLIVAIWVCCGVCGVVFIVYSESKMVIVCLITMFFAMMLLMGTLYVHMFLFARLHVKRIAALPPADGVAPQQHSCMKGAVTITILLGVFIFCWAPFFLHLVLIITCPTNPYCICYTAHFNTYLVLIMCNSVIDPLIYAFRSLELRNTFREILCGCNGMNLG
Sequence of 3',5'-cyclic-AMP phosphodiesterase 4D (Q08499 whole entry): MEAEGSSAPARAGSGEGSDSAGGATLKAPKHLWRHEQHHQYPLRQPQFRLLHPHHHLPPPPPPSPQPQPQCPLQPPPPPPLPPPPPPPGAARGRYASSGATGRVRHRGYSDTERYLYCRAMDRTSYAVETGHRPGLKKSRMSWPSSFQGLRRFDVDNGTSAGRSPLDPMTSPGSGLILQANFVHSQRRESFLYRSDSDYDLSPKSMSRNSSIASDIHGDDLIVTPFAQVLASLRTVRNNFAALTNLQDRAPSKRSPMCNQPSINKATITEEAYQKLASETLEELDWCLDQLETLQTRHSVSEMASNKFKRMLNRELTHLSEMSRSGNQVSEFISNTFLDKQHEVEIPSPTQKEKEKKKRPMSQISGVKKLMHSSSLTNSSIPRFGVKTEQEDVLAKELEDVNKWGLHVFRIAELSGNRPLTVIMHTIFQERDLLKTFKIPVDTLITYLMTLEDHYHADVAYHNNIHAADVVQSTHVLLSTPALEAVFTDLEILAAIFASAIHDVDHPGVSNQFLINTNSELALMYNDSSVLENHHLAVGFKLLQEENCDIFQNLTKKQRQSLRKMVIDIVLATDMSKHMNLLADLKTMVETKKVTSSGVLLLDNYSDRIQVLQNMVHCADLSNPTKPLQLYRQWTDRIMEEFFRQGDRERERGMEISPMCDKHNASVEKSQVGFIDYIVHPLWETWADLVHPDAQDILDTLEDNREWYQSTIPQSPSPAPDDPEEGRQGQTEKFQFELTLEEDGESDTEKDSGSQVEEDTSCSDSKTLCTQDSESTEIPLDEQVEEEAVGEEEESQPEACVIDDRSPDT
Sequence of MAO-A (P21397 whole entry): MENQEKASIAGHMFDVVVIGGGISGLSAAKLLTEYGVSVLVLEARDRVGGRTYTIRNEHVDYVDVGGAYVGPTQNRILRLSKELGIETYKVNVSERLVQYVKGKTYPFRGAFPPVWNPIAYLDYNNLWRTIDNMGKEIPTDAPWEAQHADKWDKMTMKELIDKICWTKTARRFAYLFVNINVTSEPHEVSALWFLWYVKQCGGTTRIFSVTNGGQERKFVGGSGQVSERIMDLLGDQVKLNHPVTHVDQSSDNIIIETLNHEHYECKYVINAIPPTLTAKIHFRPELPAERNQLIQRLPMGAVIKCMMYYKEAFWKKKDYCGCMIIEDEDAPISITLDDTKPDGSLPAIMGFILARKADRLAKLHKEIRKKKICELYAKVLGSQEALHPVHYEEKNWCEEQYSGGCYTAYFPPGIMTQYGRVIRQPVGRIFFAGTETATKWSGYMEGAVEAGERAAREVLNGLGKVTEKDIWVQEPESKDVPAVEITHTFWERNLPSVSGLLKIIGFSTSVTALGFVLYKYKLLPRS
Sequence of cAMP and cAMP-inhibited cGMP 3',5'-cyclic phosphodiesterase 10A (Q9Y233 whole entry): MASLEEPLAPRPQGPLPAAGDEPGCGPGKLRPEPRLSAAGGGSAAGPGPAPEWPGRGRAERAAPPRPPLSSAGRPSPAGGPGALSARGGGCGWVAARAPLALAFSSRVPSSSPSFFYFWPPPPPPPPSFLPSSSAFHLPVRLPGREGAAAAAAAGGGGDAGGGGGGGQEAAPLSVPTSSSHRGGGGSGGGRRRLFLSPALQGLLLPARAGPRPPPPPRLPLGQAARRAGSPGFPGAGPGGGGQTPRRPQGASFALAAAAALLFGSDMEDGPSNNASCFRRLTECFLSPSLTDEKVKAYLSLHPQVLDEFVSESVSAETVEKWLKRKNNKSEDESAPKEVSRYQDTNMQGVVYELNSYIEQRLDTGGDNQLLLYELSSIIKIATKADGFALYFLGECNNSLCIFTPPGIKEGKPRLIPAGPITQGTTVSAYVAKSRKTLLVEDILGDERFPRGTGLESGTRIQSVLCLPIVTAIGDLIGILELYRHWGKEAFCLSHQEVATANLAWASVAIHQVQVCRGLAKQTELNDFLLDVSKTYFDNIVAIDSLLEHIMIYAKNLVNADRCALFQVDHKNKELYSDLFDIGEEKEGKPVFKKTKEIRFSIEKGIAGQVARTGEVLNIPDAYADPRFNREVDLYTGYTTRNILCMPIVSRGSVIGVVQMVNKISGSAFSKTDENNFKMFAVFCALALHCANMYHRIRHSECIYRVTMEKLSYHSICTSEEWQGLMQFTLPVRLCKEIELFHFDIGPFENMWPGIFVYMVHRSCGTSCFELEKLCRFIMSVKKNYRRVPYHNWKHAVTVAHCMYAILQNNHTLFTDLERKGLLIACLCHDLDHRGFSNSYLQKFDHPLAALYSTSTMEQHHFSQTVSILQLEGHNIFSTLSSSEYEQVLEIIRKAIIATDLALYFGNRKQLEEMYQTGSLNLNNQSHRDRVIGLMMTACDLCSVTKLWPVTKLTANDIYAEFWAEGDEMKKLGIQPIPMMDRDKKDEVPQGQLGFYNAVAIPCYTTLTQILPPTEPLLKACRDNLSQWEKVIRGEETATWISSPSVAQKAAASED
Sequence of 5-hydroxytryptamine receptor 3A (Homo sapiens) (P46098 whole entry): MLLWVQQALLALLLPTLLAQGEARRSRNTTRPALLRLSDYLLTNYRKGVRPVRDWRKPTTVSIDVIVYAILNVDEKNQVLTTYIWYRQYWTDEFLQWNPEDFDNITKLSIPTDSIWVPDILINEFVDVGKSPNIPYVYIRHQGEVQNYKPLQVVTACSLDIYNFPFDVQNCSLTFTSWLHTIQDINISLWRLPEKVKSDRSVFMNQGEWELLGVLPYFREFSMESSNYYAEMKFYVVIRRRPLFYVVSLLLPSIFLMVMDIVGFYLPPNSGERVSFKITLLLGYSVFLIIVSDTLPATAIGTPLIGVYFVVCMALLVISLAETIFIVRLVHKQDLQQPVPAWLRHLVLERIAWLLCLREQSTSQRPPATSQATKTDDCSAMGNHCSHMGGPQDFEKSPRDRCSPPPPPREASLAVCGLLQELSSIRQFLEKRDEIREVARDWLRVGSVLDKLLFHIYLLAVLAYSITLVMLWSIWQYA

COc1ccc2c(N[C@@H](C)Cc3cc(C)[nH]n3)ncnc2c1OC
fraction unbound [1]: 0.25
inhibition [2]: < 50%
inhibition [3]: < 50%
inhibition [4]: < 50%
inhibition [5]: < 50%
Ratio [6]: 0.12 to 0.14
IC50 [7]: 26300 nM
inhibition [8]: < 50%
inhibition [9]: < 50%
Ratio IC50 (Homo sapiens [10]): 1130
inhibition [11]: < 50%
concentration at 2 h [12]: 8 nM
IC50 [13]: > 200 nM
Ratio IC50 (Homo sapiens [14]): 3740
concentration at 0.5 h [15]: 21 nM
inhibition [16]: < 50%
Ratio IC50 (Homo sapiens [17]): 983
inhibition [18]: < 50%
Ratio IC50 (Homo sapiens [19]): 5970
Drug uptake(free) [20]: 2 nM
inhibition [21]: < 50%
inhibition [22]: < 50%
Ratio [23]: 0.04
IC50 [24]: 409 nM
concentration at 1 h [25]: 16 nM
inhibition [26]: < 50%
inhibition [27]: < 50%
Ratio IC50 (Homo sapiens [28]): 2890
inhibition at 10 µM (MAO-A): < 50%
Ratio IC50 (Homo sapiens [29]): 4.6
efflux ratio (BCRP (ABCG2)): 84
inhibition (Homo sapiens [30]): < 50%
inhibition (Rattus norvegicus): < 50%
Ratio IC50 (Homo sapiens [31]): 626
inhibition [32]: < 50%
inhibition [33]: < 50%
